From PubChem
The entries come from a sample that favours hits as a whole.
T cruzi growth-1 = T. cruzi proliferation inhibition; T. cruzi beta-gal in NIH3T3, GalScreen luminescence, 90 h; 77,000 tested, 5.9% active; inhibition, % at 8.34 µM;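 active = mean inhibition above about 93%, with at least 55% of replicates each passing it, limit read from the data, passing the limit was not always enough; inconclusive = only one of those two conditions holds; inactive = neither condition holds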
IDH1 mut inh = IDH1 R132H (human) inhibition | 70,000 tested, 0.18% active | inhibition, % at 10 µM | O75874 | AID 624101 | IDH1 R132H reductase, diaphorase/resazurin fluorescence, 60 min; in the data active = inhibition above about 34%; inconclusive = no clear call, values can overlap the other calls; inactive = below about 11%
Target sequence (O75874 whole entry R132H): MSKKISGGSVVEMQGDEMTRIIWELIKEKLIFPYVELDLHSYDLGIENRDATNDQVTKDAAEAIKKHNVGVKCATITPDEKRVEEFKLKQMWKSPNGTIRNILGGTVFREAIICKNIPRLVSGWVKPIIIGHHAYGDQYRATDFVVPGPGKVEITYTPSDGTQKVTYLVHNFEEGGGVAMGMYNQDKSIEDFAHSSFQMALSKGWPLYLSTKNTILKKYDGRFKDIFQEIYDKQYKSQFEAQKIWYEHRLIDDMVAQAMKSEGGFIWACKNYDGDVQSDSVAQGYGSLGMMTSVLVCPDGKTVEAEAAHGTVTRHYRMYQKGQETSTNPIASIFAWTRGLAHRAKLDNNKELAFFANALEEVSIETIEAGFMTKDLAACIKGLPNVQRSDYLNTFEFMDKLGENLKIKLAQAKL
GASC1 inh = blocks human GASC-1 (KDM4C) demethylase activity | inhibition, % at 12.5 µM | GST-KDM4C 2-372, H3K9me3 peptide, LANCE TR-FRET | AID 720574 | 96,000 tested, 0.15% active;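 active = mean replicate inhibition above about 25%, with at least 55% of replicates also reaching it, limit read from the data, passing the limit was not always enough; inconclusive = only one of those two conditions met; inactive = neither condition met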
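System: N-terminal GST-fused human GASC-1 (KDM4C) fragment, residues 2-372; amount: enzyme final amount 10 nM; incubation: reaction 30 min RT, detection step 1 h RT; medium: HEPES buffer, pH 7.5, plus ascorbate; technique: LANCE TR-FRET, Eu antibody, ULight-streptavidin, EDTA, ex 340 nm, em 618/671 nm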
T cruzi growth-2 = blocks T. cruzi growth in NIH3T3 host cells | shares compounds with T cruzi growth-1 | T. cruzi beta-gal in NIH3T3, GalScreen luminescence, 90 h | 5,600 tested, 72% active | AID 651739 | inhibition, % at 8.35 µM;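 active = mean replicate inhibition above about 95% and at least 55% of replicates individually reaching it, limit read from the data; inconclusive = only one of the two criteria is met; inactive = neither criterion is met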
T cruzi growth-3 = inhibitors of T. cruzi proliferation; T. cruzi beta-gal in NIH3T3, GalScreen luminescence, 90 h; inhibition, % at 2.09 µM; 5,600 tested, 21% active; shares compounds with T cruzi growth-1;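 active = mean inhibition above about 95%, with at least 55% of replicates also reaching it, limit read from the data; inconclusive = meets just one of the two conditions; inactive = meets neither condition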
3T3 cytotox = cytotoxicity in mouse NIH/3T3 fibroblasts; NIH/3T3 viability, CellTiter-Glo ATP luminescence, 90 h; cytotoxicity (signal decrease), % at 8.35 µM; 5,600 tested, 14% active; AID 651742; shares compounds with T cruzi growth-1;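 active = mean signal decrease across replicates above about 35% based on untreated-well scatter, with enough replicates individually passing, limit read from the data; inconclusive = no rule stated though some were filed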
3T3 cytotox 2 = cytotoxicity in mouse NIH/3T3 fibroblasts | shares compounds with T cruzi growth-1 | inhibition, % at 24.9 µM | 5,600 tested, 56% active | NIH/3T3 viability, CellTiter-Glo ATP luminescence, 90 h;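 active = mean loss of cell viability signal at or above a set limit, and enough replicates individually reaching it; inconclusive = meets only the mean limit or only the replicate share; inactive = meets neither condition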
Numbers stand for hits.

Results for O=S(=O)(Cc1ccccc1)N1CCCCN2[C@H](CO)[C@H](c3ccc(-c4ccc(F)cc4)cc3)[C@H]2C1 ?
T cruzi growth-1: inconclusive; GASC1 inh: inactive; T cruzi growth-2: inactive; T cruzi growth-3: 101.8; 3T3 cytotox: 64.0; 3T3 cytotox 2: 104.0

Results for C[C@H]1CCCCO[C@@H](CN(C)C(=O)Nc2ccccc2)[C@@H](C)CN([C@@H](C)CO)C(=O)c2cc(NS(=O)(=O)c3ccc(Cl)cc3)ccc2O1 ?
T cruzi growth-1: 113.6; IDH1 mut inh: inactive; GASC1 inh: inactive; T cruzi growth-2: 107.8; T cruzi growth-3: inactive; 3T3 cytotox: inactive; 3T3 cytotox 2: inactive

What do the screens show for `COc1ccc([N+](=O)[O-])cc1CSc1nnc(-c2ccccc2)n1-c1ccccc1`?
IDH1 mut inh: inactive

Results for O=C(C[C@@H]1C[C@H]2c3cc(NC(=O)Nc4ccccc4)ccc3O[C@H]2[C@H](CO)O1)NCc1cccc(F)c1 ?
T cruzi growth-1: 103.8; IDH1 mut inh: inactive; GASC1 inh: inactive; T cruzi growth-2: inactive; T cruzi growth-3: inactive; 3T3 cytotox: inactive; 3T3 cytotox 2: inactive

What do the screens show for `COc1cccc(NC(=O)N(C)C[C@H]2Oc3cc(C#Cc4ccncc4)ccc3S(=O)(=O)N([C@H](C)CO)C[C@H]2C)c1`?
T cruzi growth-1: inactive; IDH1 mut inh: inactive; GASC1 inh: inactive

What do the screens show for `O=C(Nc1ccc(F)cc1)N1C[C@@H]2[C@H](c3ccccc31)[C@@H](CO)N2Cc1ccccc1Cl`?
T cruzi growth-1: inactive; GASC1 inh: inactive

What do the screens show for `CC(C)[C@@H]1CC[C@@]2(C)[C@H](O)CC[C@@](C)(O)[C@@H]2[C@@H]1OC(=O)/C=C/c1ccccc1`?
IDH1 mut inh: inactive

What do the screens show for `COc1ccccc1S(=O)(=O)N(C)C[C@H]1Oc2cc(/C=C/c3ccccc3)ccc2S(=O)(=O)N([C@@H](C)CO)C[C@H]1C`?
T cruzi growth-1: 129; IDH1 mut inh: inactive; GASC1 inh: inactive; T cruzi growth-2: 101; T cruzi growth-3: inconclusive; 3T3 cytotox: 40; 3T3 cytotox 2: 34

How did C=CCOC(=O)[C@H]1[C@@H]2C(=O)O[C@@H](c3ccccc3)[C@@H](c3ccccc3)N2[C@@H](c2ccc(OCCOC(=O)[C@H]3C[C@H]4C(=O)N[C@@H](Cc5ccccc5)C(=O)N4[C@H]3c3ccc(O)cc3)cc2)[C@]12C(=O)Nc1ccccc12 do in these assays?
IDH1 mut inh: inactive

Results for O=C(O)CCc1ccc(-c2cccs2)n1-c1cccc(C(F)(F)F)c1 ?
IDH1 mut inh: inactive

How did Cc1cc(N(CC(=O)NC2CCCCC2)S(C)(=O)=O)ccc1Br do in these assays?
IDH1 mut inh: inactive

How did C[C@H](CO)N1C[C@H](C)[C@H](CN(C)S(=O)(=O)c2cccs2)OCc2ccccc2-c2ccccc2C1=O do in these assays?
T cruzi growth-1: inactive; IDH1 mut inh: inactive; GASC1 inh: inactive

Results for CCC(Sc1nnc(C)s1)C(=O)Nc1ccc(Cl)cc1 (stereo not given) ?
IDH1 mut inh: inactive

How did COc1ccc(NC(=O)Nc2ccc3c(c2)C(=O)N([C@H](C)CO)C[C@H](C)[C@H](CN(C)C(=O)Nc2ccc(F)cc2)OCCCC[C@@H](C)O3)cc1 do in these assays?
T cruzi growth-1: inactive; GASC1 inh: inactive

Results for C[C@H](CO)N1C[C@H](C)[C@H](CN(C)C(=O)C2CC2)Oc2cc(C#CCN(C)C)ccc2S1(=O)=O ?
T cruzi growth-1: 94.7; IDH1 mut inh: inactive; GASC1 inh: inactive; T cruzi growth-2: 109.2; T cruzi growth-3: inactive; 3T3 cytotox: inactive; 3T3 cytotox 2: inactive

What do the screens show for `C[C@H]1CN([C@@H](C)CO)C(=O)c2cccc(NC(=O)Nc3ccc(F)cc3)c2O[C@H]1CN(C)Cc1ccc(C(F)(F)F)cc1`?
T cruzi growth-1: inactive; IDH1 mut inh: inactive; GASC1 inh: inactive
